In paper PMC4349556 (Journal of pharmaceutical sciences, 2014):

Legend:
[1] = DPH fluorescence anisotropy: membrane fluidity and phase transition temperature; format: physicochemical; conditions: lipid-to-drug molar ratio 8:1
[2] = Hydration of drug in buffer in the absence of lipids; format: physicochemical; conditions: after solvent removal and hydration in buffer
[3] = Drug incorporation efficiency into lipid-drug nanoparticles; format: physicochemical; conditions: for Drug incorporation (% total): anti-HIV drug combination LNPs (ATV+RTV+TFV) used in primates, preclinical scale; for Incorporation efficiency (%): DSPC:DSPE-mPEG2000 8:2, mean ± SD of 4
Outline: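 Film rehydrated in 0.9% NaCl with 20 mM sodium bicarbonate (pH 7.4) at 60°C for 2 h, then sonicated or homogenized. 50 μL aliquot dialyzed (MWCO 6,000-8,000) against 1,000 mL pH 7.4 buffer; drug quantified by HPLC/MS/MS. Efficiency = incorporated/total loaded ×100%.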

[4] = Plasma time course of anti-HIV drug combination lipid nanoparticles in primates; conditions: male, Macaca nemestrina (macaque), in vivo, sc
[5] = 12 HIV infected patients, prospective clinical study; cited from earlier work

| SMILES | Effect on DPH polarization / membrane order versus drug-free lipid control [1] | Reduction of Tc versus control LNPs [1] [°C] | Behaviour in the absence of lipids in the mixture [2] | Drug incorporation (% total) [3] [%] | AUC fraction (% total) 8-168 h [4] [%] | Lymph node intracellular drug levels lower than those in blood [5] [%] | Incorporation efficiency (%) ([3]; lipid : drug 5 : 1 (mol/mol)) | Incorporation efficiency (%) ([3]; lipid : drug 8 : 1 (mol/mol)) | Incorporation efficiency (%) ([3]; lipid : drug 20 : 1 (mol/mol)) | Incorporation efficiency ([3]; range over lipid-to-drug molar ratios 5:1, 8:1 and 20:1) |
| --- | --- | --- | --- | --- | --- | --- | --- | --- | --- | --- |
| CC(C)CN(C[C@@H](O)[C@H](Cc1ccccc1)NC(=O)O[C@H]1CO[C@H]2OCC[C@H]21)S(=O)(=O)c1ccc(N)cc1 [Darunavir (DRV), Darunavir] | decreased the polarization of DPH | 1.6 | formed precipitates |  |  |  |  |  |  |  |
| C[C@H](Cn1cnc2c(N)ncnc21)OCP(=O)(O)O [Tenofovir (TFV), tenofovir] |  |  |  | 6.1 ± 0.8 | 97.4 |  |  |  |  |  |
| COC(=O)N[C@H](C(=O)N[C@@H](Cc1ccccc1)[C@@H](O)CN(Cc1ccc(-c2ccccn2)cc1)NC(=O)[C@@H](NC(=O)OC)C(C)(C)C)C(C)(C)C [Atazanavir (ATV), Atazanavir] | less influence on the membrane order |  | formed precipitates | 85.5 ± 8.2 | 95.3 | ≤ 99 | 96.5 ± 2.6 | 96.2 ± 3.8 | 97.4 ± 1.8 | 96.2-97.4% |
| CC(C)c1nc(CN(C)C(=O)N[C@H](C(=O)N[C@@H](Cc2ccccc2)C[C@H](O)[C@H](Cc2ccccc2)NC(=O)OCc2cncs2)C(C)C)cs1 [Ritonavir (RTV), ritonavir] |  |  |  |  | 80.4 |  |  |  |  |  |
